Source: publication PMC12343878 (Communications Biology, 2025)
Square brackets hold non-standard residues; d marks the D form. Peptide text beside a SMILES is read from it. * marks the point of attachment. X1 = CCCCCCCCCCCCCCCC(=O)OC[C@H](COP(=O)(O)OCCNC(=O)CCCc1ccc(N2C(=O)CC(*)C2=O)cc1)OC(=O)CCCCCCCCCCCCCCC; pS = N[C@@H](COP(=O)(O)O)C(=O)O

Assays:
[1] = biological target: T1, AP2 (UniProt P18484+P62743+P63010+P84092); assay: SNR low-resolution slab model of membrane-bound AP2 on Langmuir monolayers; format: binding; conditions: AP2 10 nM
T1 sequence (P63010 1-591): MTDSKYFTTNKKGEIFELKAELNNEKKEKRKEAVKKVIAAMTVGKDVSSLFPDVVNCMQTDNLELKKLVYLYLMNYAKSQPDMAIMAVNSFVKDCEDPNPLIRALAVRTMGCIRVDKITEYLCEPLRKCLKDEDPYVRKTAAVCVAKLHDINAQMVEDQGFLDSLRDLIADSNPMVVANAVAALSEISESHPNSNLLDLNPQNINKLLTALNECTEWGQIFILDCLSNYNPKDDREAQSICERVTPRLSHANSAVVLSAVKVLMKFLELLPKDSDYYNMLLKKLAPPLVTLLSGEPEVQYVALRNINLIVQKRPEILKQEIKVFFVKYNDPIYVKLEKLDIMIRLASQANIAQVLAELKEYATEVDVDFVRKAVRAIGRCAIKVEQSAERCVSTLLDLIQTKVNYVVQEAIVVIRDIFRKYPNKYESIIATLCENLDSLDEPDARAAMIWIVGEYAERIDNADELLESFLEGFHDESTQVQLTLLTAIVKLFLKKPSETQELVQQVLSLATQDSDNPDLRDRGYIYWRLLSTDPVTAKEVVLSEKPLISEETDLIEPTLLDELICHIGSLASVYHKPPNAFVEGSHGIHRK
T1 sequence (P84092 whole entry): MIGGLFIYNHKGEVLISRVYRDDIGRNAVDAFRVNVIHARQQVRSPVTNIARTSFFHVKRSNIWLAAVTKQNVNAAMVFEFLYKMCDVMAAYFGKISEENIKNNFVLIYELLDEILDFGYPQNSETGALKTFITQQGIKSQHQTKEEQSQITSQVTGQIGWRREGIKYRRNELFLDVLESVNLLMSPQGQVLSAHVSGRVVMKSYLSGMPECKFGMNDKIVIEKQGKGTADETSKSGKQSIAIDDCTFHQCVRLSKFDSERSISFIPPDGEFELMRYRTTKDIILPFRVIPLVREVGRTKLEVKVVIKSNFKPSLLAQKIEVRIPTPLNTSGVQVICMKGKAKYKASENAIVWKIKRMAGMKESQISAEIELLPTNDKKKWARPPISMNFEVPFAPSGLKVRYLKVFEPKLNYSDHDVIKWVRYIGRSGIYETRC
T1 sequence (P18484 1-621): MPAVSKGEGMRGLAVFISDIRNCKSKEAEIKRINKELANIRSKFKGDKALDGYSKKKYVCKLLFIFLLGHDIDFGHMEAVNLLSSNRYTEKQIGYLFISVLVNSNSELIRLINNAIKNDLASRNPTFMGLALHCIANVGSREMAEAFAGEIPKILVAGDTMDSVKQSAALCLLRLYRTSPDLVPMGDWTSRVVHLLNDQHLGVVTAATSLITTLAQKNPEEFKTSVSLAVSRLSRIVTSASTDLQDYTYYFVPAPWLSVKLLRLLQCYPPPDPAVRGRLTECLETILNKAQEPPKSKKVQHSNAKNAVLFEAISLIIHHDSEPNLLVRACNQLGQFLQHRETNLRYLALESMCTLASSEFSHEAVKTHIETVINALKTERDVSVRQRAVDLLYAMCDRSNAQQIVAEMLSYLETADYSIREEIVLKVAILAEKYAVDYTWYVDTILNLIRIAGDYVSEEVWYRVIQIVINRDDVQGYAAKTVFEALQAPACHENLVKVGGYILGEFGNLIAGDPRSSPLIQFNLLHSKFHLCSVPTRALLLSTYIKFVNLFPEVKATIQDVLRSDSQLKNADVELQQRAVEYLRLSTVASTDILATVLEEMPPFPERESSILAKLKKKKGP
T1 sequence (P62743 whole entry): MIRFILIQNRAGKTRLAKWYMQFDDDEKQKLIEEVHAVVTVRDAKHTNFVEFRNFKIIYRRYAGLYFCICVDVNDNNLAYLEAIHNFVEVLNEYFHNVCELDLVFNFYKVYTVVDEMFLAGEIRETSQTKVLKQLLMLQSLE
Summary of the method: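 Langmuir-trough monolayers held at 25 ± 1 mN/m were measured on the FIGARO reflectometer, then AP2 was injected beneath them to a final bulk concentration of 10 nM. Settings were two incidence angles (0.6°, 3.7°), 7% wavelength resolution and Qz 0.007–0.25 Å−1, with 100% D2O and 8.1% D2O contrasts. The bound protein was fitted as a slab of constant SLD. Fit errors were ±1σ, checked against triplicate measurements.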

[2] = biological target: T1, AP2; assay: Fluid-phase tapping-mode AFM of transferred monolayers; conditions: CD4-presenting monolayers
Summary of the method: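 Monolayers were transferred from a Langmuir trough onto glass coverslips by Langmuir–Schaeffer and imaged by fluid-phase tapping-mode AFM. Scans were 5 μm at 256×256 pixels and 1 Hz. A droplet of HKM buffer containing recombinant AP2 was spread and imaged before evaporation. Thickness profiles (n = 10) were Gaussian-fitted to give mean ± SD.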

[3] = SNR of Langmuir lipid monolayers before AP2; format: physicochemical; conditions: Π0 = 25 ± 0.5 mN/m
[4] = Surface pressure - area isotherms of PM model membranes; format: physicochemical; conditions: T = 21 ± 0.5 °C
[5] = biological target: T1, AP2; assay: Equilibrium tensiometry binding analysis
[6] = biological target: T1, AP2; assay: High-resolution SNR rigid-body modeling of membrane-bound AP2; format: binding
Summary of the method: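 Measured on the FIGARO time-of-flight reflectometer at 0.6° and 3.7°, 7% dλ/λ, Qz 0.007–0.25 Å−1, in 100% and 8.1% D2O contrasts. Trough monolayers at 25 ± 1 mN/m were measured before and after AP2 injection into the subphase (final 10 nM). SLD profiles were calculated from energy-minimised open, open+ and closed AP2 models (PDB […], 6qh6, 2vgl) to fit orientation and position. Fractional coverage is given as mean ± SD, n = 256.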

[7] = biological target: CD4 lipo-peptide (di-leucine peptide derived from the phosphorylated cytoplasmic tail of CD4, lipid-conjugated); assay: specular neutron reflectometry
[8] = biological target: TGN38 lipo-peptide (Yxxφ-containing peptide derived from the cytoplasmic tail of TGN38, lipid-conjugated); assay: specular neutron reflectometry
[9] = biological target: CD4 lipo-peptide (di-leucine peptide derived from the phosphorylated cytoplasmic tail of CD4, lipid-conjugated); assay: Langmuir trough surface-pressure tensiometry
[10] = biological target: TGN38 lipo-peptide (Yxxφ-containing peptide derived from the cytoplasmic tail of TGN38, lipid-conjugated); assay: Langmuir trough surface-pressure tensiometry

Chain of AP2 (recombinant adaptor protein complex 2, hetero-tetramer) (P18484 whole entry): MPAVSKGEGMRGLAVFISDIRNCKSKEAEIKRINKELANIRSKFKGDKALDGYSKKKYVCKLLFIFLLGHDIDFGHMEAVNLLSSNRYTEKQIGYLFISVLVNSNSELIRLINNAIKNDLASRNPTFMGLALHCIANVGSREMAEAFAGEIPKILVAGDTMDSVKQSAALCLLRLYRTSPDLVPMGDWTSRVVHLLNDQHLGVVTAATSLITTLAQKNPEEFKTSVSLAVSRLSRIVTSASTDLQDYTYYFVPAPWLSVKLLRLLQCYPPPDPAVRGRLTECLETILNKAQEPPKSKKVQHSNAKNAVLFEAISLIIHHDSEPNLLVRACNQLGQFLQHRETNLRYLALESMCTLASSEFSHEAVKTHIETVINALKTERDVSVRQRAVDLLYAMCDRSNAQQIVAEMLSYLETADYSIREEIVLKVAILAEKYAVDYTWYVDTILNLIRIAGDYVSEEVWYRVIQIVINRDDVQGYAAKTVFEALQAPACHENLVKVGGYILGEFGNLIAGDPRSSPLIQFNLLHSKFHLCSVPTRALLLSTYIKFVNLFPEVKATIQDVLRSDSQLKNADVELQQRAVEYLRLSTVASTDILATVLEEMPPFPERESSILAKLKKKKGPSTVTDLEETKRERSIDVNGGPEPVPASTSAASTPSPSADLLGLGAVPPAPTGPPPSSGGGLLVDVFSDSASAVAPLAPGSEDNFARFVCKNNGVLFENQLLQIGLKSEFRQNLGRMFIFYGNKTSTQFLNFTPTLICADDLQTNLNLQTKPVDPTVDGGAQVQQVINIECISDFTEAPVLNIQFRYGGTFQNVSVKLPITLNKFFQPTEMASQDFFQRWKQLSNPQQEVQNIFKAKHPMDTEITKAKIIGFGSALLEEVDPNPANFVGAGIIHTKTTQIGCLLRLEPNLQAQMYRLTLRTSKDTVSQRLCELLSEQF
Chain of AP2 (recombinant adaptor protein complex 2, hetero-tetramer) (P63010 whole entry): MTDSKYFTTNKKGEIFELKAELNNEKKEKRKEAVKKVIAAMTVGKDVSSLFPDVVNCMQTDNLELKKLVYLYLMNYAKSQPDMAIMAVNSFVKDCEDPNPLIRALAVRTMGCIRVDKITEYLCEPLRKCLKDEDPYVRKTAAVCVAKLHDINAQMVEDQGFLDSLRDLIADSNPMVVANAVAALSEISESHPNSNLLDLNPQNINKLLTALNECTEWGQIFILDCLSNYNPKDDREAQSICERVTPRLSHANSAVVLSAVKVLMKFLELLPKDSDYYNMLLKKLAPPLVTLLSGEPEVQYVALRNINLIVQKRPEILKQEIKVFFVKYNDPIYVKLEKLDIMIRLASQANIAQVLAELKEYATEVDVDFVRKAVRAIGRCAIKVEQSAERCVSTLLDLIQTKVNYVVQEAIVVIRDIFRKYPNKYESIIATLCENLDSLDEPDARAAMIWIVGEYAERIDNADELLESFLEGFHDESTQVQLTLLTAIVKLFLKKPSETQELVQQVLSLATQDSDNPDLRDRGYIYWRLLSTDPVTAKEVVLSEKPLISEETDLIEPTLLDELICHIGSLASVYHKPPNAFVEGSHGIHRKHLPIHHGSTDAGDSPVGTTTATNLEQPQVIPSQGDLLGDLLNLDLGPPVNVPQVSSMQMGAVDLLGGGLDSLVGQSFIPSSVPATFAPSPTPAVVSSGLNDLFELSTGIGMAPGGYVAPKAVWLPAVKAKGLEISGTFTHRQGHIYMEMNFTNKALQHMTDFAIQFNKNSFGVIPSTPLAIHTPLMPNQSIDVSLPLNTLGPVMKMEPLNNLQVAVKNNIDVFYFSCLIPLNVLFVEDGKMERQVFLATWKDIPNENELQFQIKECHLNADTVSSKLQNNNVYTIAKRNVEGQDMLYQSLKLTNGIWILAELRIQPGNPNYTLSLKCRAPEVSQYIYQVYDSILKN
Chain of AP2 (recombinant adaptor protein complex 2, hetero-tetramer) (P84092 whole entry): as the sequence (P84092 whole entry) above
Chain of AP2 (recombinant adaptor protein complex 2, hetero-tetramer) (P62743 whole entry): as the sequence (P62743 whole entry) above

| total thickness of membrane-bound AP2 [1] | increment of bright spots' thickness after AP2 [2] | change in lateral pressure ΔΠ∞ on addition of cargo ([5]; AP2, Π0 = 25 mN/m, vs PtdIns(4,5)P2-only) | AP2 concentration above which biphasic binding behavior is observed ([5]; cargo-presenting monolayer vs PtdIns(4,5)P2-only) | surface coverage of AP2 ([6]; open AP2 conformation) | distance of AP2 center-of-mass to membrane head group ([6]; open AP2 conformation (2xa7)) | surface coverage of AP2 on the monolayer (with PtdIns(4,5)P2) [7] | surface coverage of AP2 on the monolayer (with PtdIns(4,5)P2) [8] | Kd [9] | apparent koff (combined cargo and PtdIns(4,5)P2 binding, monolayer) [9] | overall Kd (monolayer with cargo and PtdIns(4,5)P2, 35 mN/m) [9] | residence time (1/koff) on the monolayer with PtdIns(4,5)P2 [9] | Kd from kinetics (monolayer with cargo and PtdIns(4,5)P2) [10] | overall Kd (monolayer with cargo and PtdIns(4,5)P2) [10] | overall Kd (monolayer with cargo and PtdIns(4,5)P2, 35 mN/m) [10] | residence time (1/koff) on the monolayer with PtdIns(4,5)P2 [10] | Compound | location of cargo peptides in monolayer [3] | effect on liquid expanded (LE) phase [4] |
| --- | --- | --- | --- | --- | --- | --- | --- | --- | --- | --- | --- | --- | --- | --- | --- | --- | --- | --- |
| 84 ± 6 Å | A similar increment was also found | further increases in lateral pressure | > 10 nM | 24% | 10 ± 4 Å |  |  |  |  |  |  |  |  |  |  | CCCCCCCCCCCCCCCC(=O)OC[C@H](COP(=O)(O)OCCNC(=O)CCCc1ccc(N2C(=O)CC(SC[C@H](N)C(=O)N[C@@H](Cc3c[nH]cn3)C(=O)N[C@@H](CCCNC(=N)N)C(=O)N[C@@H](CCCNC(=N)N)C(=O)N[C@@H](CCCNC(=N)N)C(=O)N[C@@H](CCC(N)=O)C(=O)N[C@@H](C)C(=O)N[C@@H](CCC(=O)O)C(=O)N[C@@H](CCCNC(=N)N)C(=O)N[C@@H](CCSC)C(=O)N[C@@H](COP(=O)(O)O)C(=O)N[C@@H](CCC(N)=O)C(=O)N[C@H](C(=O)N[C@@H](CCCCN)C(=O)N[C@@H](CCCNC(=N)N)C(=O)N[C@@H](CC(C)C)C(=O)N[C@@H](CC(C)C)C(=O)N[C@@H](CO)C(=O)N[C@@H](CCC(=O)O)C(=O)N[C@@H](CCCCN)C(=O)O)[C@@H](C)CC)C2=O)cc1)OC(=O)CCCCCCCCCCCCCCC (stereo partly drawn) [CD4] (H-C(X1)HRRRQAERM[pS]QIKRLLSEK-OH; N-terminus and C-terminus assumed) | confined to the headgroups layer | did not alter the existence of the LE phase |
|  |  |  |  |  |  | 24% | 51% | 75 nM | 0.00012 s⁻¹ | 93 nM | 8330 s | 12 nM | 15 nM | 64 nM | 5560 s | AP2 (recombinant adaptor protein complex 2, hetero-tetramer) (from UniProt P18484 1-938; P63010 1-937; P84092 1-435; P62743 1-142) |  |  |
